Assay results reported in ChEMBL document CHEMBL1123415, “Benzo[a]carbazole derivatives. Synthesis, estrogen receptor binding affinities, and mammary tumor inhibiting activity” (1986).
Several values for one entry are separate records, joined by “and”; a condition that tells them apart may be missing. Equal entries are not always repeated. Each block holds one compound with its values, some of them ahead of it.

Experiments:
[1] = target: Estrogen receptor (Bos taurus) (UniProt Q9XSB5+P49884); test: Evaluated for relative binding affinity (RBA) for calf uterine estrogen receptor; assay type: protein assay
Summary of the method: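 Calf uterine cytosol (105000g supernatant; final protein 3 mg/mL) in Tris-EDTA-azide buffer pH 7.5. Incubated with 5 nM [³H]estradiol and competitor (10⁻⁹–10⁻⁴ M) for 18 h at 4 °C. Free ligand removed with dextran-coated charcoal, bound counted by scintillation. Nonspecific binding measured with 5 μM estradiol. RBA = estradiol/competitor molar ratio at 50% displacement ×100.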

[2] = target: T1, Estrogen receptor (Mus musculus) (UniProt O08537+P19785); test: Uterotrophic activity in mice as uterus dry weight (mg)/body weight (g) *100 at 5 ug; assay type: functional, tissue-based
Summary of the method: (§1)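 Immature 19-day-old female NMRI mice, 10 per group. Compound in olive oil injected sc on 3 consecutive days, dose per animal; vehicle-only controls, estrone as reference. Killed 24 h after last injection. Uteri fixed in Bouin solution, dried at 100 °C for 24 h. Value = uterine dry weight (mg)/body weight (g) ×100, mean of 10 animals ± SD.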

[3] = target: T1, Estrogen receptor (Mus musculus); test: Uterotrophic activity in mice as uterus dry weight (mg)/body weight (g) *100 at 25 ug; assay type: functional, tissue-based; summary of the method: as §1
[4] = target: T1, Estrogen receptor (Mus musculus); test: Uterotrophic activity in mice as uterus dry weight (mg)/body weight (g) *100 at 0.2 ug; assay type: functional, tissue-based; summary of the method: as §1
[5] = target: T1, Estrogen receptor (Mus musculus); test: Uterotrophic activity in mice as uterus dry weight (mg)/body weight (g) *100 at 1 ug; assay type: functional, tissue-based; summary of the method: as §1
[6] = test system: MCF7; test: Inhibition of [3H]thymidine incorporation into hormone sensitive MCF-7 human breast cancer cells at 10e-5 M; assay type: functional
Summary of the method: (§2)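 MCF-7 cells kept two weeks in medium with 5% charcoal-treated calf serum, 37 °C, 5% CO₂. About 2×10⁴ cells per well; compound added next day in 0.1% ethanol, ethanol-only controls, medium changed on day 4. Cells counted on day 7 by Coulter counter; [³H]thymidine 1 μCi/well for 2 h. Mean of six dishes.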

[7] = test system: MCF7; test: Inhibition of [3H]thymidine incorporation into hormone sensitive MCF-7 human breast cancer cells at 10e-6 M; assay type: functional; summary of the method: as §2
[8] = test system: MCF7; test: Reduction of cell number of hormone sensitive MCF-7 human breast cancer cells at 10e-6 M
[9] = test system: MCF7; test: Reduction of cell number of hormone sensitive MCF-7 human breast cancer cells at 10e-5 M
[10] = target: T1, Estrogen receptor (Mus musculus); test: Uterotrophic activity in mice as uterus dry weight (mg)/body weight (g) *100 at 125 ug; assay type: functional, tissue-based; summary of the method: as §1
[11] = organism: Rattus norvegicus; test: Initial tumor number in DMBA-induced tumor bearing rats at 4 mg dose (experiment-2); assay type: functional
Summary of the method: (§3)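 Female Sprague–Dawley rats given a single 20 mg DMBA dose by gavage in 1 mL olive oil at 50 days old. Randomized once tumor area per animal exceeded 140 mm². Compound given sc in olive oil (1 mL/kg), dose per kg, once daily Monday–Thursday, double dose Friday. Tumor area from caliper measurement of two perpendicular axes, twice weekly. Significance by Wilcoxon–Mann–Whitney U test.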

[12] = organism: Rattus norvegicus; test: Partial remission of DMBA-induced mammary tumors in rats at 4 mg dose; assay type: functional; summary of the method: as §3
[13] = organism: Rattus norvegicus; test: Percentage progressive DMBA-induced mammary tumors in rats at 1 mg dose (experiment-1); assay type: functional; summary of the method: as §3
[14] = organism: Rattus norvegicus; test: Percentage static unchanged DMBA-induced mammary tumors in rats at 4 mg dose (experiment-1); assay type: functional; summary of the method: as §3
[15] = organism: Rattus norvegicus; test: Final tumor number in DMBA-induced tumor bearing rats at 4 mg dose (experiment-2); assay type: functional; summary of the method: as §3
[16] = organism: Rattus norvegicus; test: Percentage static unchanged DMBA-induced mammary tumors in rats at 1 mg dose (experiment-1); assay type: functional; summary of the method: as §3
[17] = organism: Rattus norvegicus; test: Partial remission of DMBA-induced mammary tumors in rats at 1 mg dose; assay type: functional; summary of the method: as §3
[18] = organism: Rattus norvegicus; test: (§4) Change in DMBA-induced mammary tumor area in rats after 28 day therapy at 4 mg dose (experiment-2); assay type: functional; summary of the method: as §3
[19] = organism: Rattus norvegicus; test: Initial tumor number in DMBA-induced tumor bearing rats at 1 mg dose (experiment-1); assay type: functional; summary of the method: as §3
[20] = organism: Rattus norvegicus; test: as §4; assay type: functional; summary of the method: as §3; remark: listed apart in the source
[21] = organism: Rattus norvegicus; test: Complete remission of DMBA-induced mammary tumors in rats at 1 mg dose; assay type: functional; summary of the method: as §3
[22] = organism: Rattus norvegicus; test: Final tumor number in DMBA-induced tumor bearing rats at 1 mg dose (experiment-1); assay type: functional; summary of the method: as §3
[23] = organism: Rattus norvegicus; test: Percentage progressive DMBA-induced mammary tumors in rats at 4 mg dose (experiment-1); assay type: functional; summary of the method: as §3
[24] = organism: Rattus norvegicus; test: Change in DMBA-induced tumor area in rats after 28 day therapy at 1 mg dose (experiment-1); assay type: functional; summary of the method: as §3
[25] = organism: Rattus norvegicus; test: Complete remission of DMBA-induced mammary tumors in rats at 4 mg dose; assay type: functional; summary of the method: as §3
[26] = organism: Rattus norvegicus; test: Final tumor number in DMBA-induced tumor bearing rats at 4 mg dose (experiment-1); assay type: functional; summary of the method: as §3
[27] = organism: Rattus norvegicus; test: Initial tumor number in DMBA-induced tumor bearing rats at 4 mg dose (experiment-1); assay type: functional; summary of the method: as §3
[28] = organism: Rattus norvegicus; test: Change in DMBA-induced mammary tumor area in rats after 28 day therapy at 1 mg dose (experiment-1); assay type: functional; summary of the method: as §3
[29] = organism: Rattus norvegicus; test: Change in DMBA-induced mammary tumor area in rats after 28 day therapy at 4 mg dose (experiment-1); assay type: functional; summary of the method: as §3
[30] = target: T1, Estrogen receptor (Mus musculus); details: Uterus
[31] = target: T1, Estrogen receptor (Mus musculus); details: Uterus; remark: listed apart in the source
[32] = target: T1, Estrogen receptor (Mus musculus); details: Uterus; remark: listed apart in the source
[33] = target: T1, Estrogen receptor (Mus musculus); details: Uterus; remark: listed apart in the source
[34] = organism: Rattus norvegicus; test: Partial remission of DMBA-induced mammary tumors in rats at 3 mg dose; assay type: functional; summary of the method: as §3
[35] = organism: Rattus norvegicus; test: Percentage static unchanged DMBA-induced mammary tumors in rats at 3 mg dose (experiment-1); assay type: functional; summary of the method: as §3
[36] = organism: Rattus norvegicus; test: Final tumor number in DMBA-induced tumor bearing rats at 3 mg dose (experiment-1); assay type: functional; summary of the method: as §3
[37] = organism: Rattus norvegicus; test: (§5) Change in DMBA-induced mammary tumor area in rats after 28 day therapy at 3 mg dose (experiment-1); assay type: functional; summary of the method: as §3
[38] = test system: MCF7; test: Percentage cell number change as treated/control in hormone sensitive MCF-7 cell proliferation assay at 10e-6 M or 10e-5 M; assay type: functional, Homo sapiens; summary of the method: as §2
[39] = organism: Rattus norvegicus; test: Initial tumor number in DMBA-induced tumor bearing rats at 3 mg dose (experiment-1); assay type: functional; summary of the method: as §3
[40] = organism: Rattus norvegicus; test: as §5; assay type: functional; summary of the method: as §3; remark: listed apart in the source
[41] = organism: Rattus norvegicus; test: Complete remission of DMBA-induced mammary tumors in rats at 3 mg dose; assay type: functional; summary of the method: as §3
[42] = organism: Rattus norvegicus; test: Percentage progressive DMBA-induced mammary tumors in rats at 3 mg dose (experiment-1); assay type: functional; summary of the method: as §3
[43] = test system: MCF7; test: Percentage [3H]thymidine incorporation treated/control in hormone sensitive MCF-7 cell proliferation assay at 10e-5 M or 10e-6 M; assay type: functional, Homo sapiens; summary of the method: as §2

T1 sequence (O08537 whole entry, looked up): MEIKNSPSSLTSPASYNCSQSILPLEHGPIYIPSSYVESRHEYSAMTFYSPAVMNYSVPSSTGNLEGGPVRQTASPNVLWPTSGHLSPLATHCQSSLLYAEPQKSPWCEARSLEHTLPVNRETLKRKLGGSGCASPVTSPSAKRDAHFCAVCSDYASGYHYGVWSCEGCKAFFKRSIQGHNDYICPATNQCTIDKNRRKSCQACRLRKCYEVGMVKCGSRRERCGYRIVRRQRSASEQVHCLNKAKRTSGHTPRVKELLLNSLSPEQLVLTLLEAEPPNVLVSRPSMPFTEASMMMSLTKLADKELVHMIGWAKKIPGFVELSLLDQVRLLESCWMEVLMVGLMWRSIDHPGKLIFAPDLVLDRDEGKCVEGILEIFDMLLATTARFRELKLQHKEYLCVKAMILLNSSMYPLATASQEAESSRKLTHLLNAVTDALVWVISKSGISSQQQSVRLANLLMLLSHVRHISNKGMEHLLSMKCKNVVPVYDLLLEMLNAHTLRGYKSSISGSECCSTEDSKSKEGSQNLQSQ
T1 sequence (P19785 whole entry, looked up): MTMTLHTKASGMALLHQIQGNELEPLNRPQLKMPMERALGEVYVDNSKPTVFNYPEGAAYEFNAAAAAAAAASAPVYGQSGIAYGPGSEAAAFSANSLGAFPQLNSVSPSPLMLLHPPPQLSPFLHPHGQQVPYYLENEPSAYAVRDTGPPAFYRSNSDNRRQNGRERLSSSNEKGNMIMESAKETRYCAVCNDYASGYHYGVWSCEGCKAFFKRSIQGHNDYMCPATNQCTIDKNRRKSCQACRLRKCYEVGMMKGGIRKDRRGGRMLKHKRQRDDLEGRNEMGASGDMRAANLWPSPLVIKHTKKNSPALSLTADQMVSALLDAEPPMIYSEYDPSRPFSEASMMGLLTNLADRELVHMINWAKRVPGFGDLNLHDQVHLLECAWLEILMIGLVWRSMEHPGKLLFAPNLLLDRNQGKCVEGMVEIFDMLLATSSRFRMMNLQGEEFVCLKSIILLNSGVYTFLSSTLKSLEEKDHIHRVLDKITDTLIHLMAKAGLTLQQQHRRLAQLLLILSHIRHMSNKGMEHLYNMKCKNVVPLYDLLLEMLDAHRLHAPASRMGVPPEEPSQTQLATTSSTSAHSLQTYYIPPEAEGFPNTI

Compound: CCn1c2c(c3ccc(O)cc31)CCc1ccccc1-2
relative binding affinity (RBA) [1]: 0.8

Compound: Cn1c2c(c3ccc(O)cc31)CCc1cc(O)ccc1-2
relative binding affinity (RBA) [1]: 9.6

Compound: CCn1c2c(c3ccc(OC(C)=O)cc31)CCc1cc(OC(C)=O)ccc1-2
Activity [2]: 45.8 | Activity [3]: 43.9 | Activity [4]: 20.3 | Activity [5]: 29.3

Compound: CCn1c2cc(OC(C)=O)ccc2c2ccc3cc(OC(C)=O)ccc3c21
Effect [2]: 38.5 | Effect [3]: 38.7 | Effect [4]: 21.6 | Effect [10]: 46 | Effect [5]: 28.5

Compound: CCn1c2ccc(OC(C)=O)cc2c2ccc3cc(OC(C)=O)ccc3c21
Effect [2]: 14.4 | No. of tumors [11]: 23 | Effect [12]: 10% | Effect [13]: 70% | Effect [14]: 25% | No. of new tumors [15]: 45 | Effect [16]: 19% | Effect [17]: 8% | Change of tumor area [18]: 111% | No. of tumors [19]: 22 | Effect [3]: 15.1 | Change of tumor area [20]: 561% | Effect [21]: 3% | No. of new tumors [22]: 41 | Effect [23]: 59% | Median [24]: 493% | Range [24]: -29% | Effect [25]: 6% | Effect [4]: 12 | Effect [10]: 18.1 | Effect [5]: 13.7

Compound: CCn1c2c(c3cc(O)ccc31)CCc1c(O)cccc1-2
relative binding affinity (RBA) [1]: 1.9

Compound: CCn1c2c(c3cc(OC(C)=O)ccc31)CCc1cc(OC(C)=O)ccc1-2
Effect [2]: 18.4 | Effect [12]: 6% | Effect [13]: 49% | No. of new tumors [26]: 24 | Effect [14]: 23% | No. of tumors [27]: 24 | Effect [16]: 35% | Effect [17]: 7% | No. of tumors [19]: 22 | Change in tumor area [28]: 179% | Effect [3]: 23.6 | Change in tumor area [29]: 230% | Effect [21]: 9% | No. of new tumors [22]: 21 | Effect [23]: 61% | Effect [25]: 10% | Effect [4]: 15.3 | Effect [10]: 25.4 | Effect [5]: 19.6

Compound: CCn1c2c(c3ccc(O)cc31)CCc1c(O)cccc1-2
relative binding affinity (RBA) [1]: 1.3

Compound: CCCCn1c2c(c3ccc(O)cc31)CCc1cc(O)ccc1-2
relative binding affinity (RBA) [1]: 9.5

Compound: C[C@]12CC[C@@H]3c4ccc(O)cc4CC[C@H]3[C@@H]1CCC2=O
Effect [30]: 42.5 | Effect [31]: 46.9 | Effect [32]: 48.6 | Effect [33]: 46.9

Compound: CCCn1c2c(c3ccc(O)cc31)CCc1cc(O)ccc1-2
relative binding affinity (RBA) [1]: 38

Compound: CCn1c2c(c3ccccc31)CCc1cc(O)ccc1-2
relative binding affinity (RBA) [1]: 1.8

Compound: CCn1c2c(c3cc(O)ccc31)CCc1ccccc1-2
relative binding affinity (RBA) [1]: 0.06

Compound: CC/C(=C(\c1ccccc1)c1ccc(OCCN(C)C)cc1)c1ccccc1 [TAMOXIFEN]
Effect [34]: 7% | Effect [35]: 27% | No. of new tumors [36]: 24 | Change in tumor area [37]: -57% | T/C [38]: 2% and 12% | Activity [6]: 80 | Activity [7]: 1850 | No. of tumors [39]: 31 | cell number [8]: 4800 | Change in tumor area [40]: 136% | Effect [41]: 22% | Effect [42]: 44% | cell number [9]: 2000 | T/C [43]: 0% and 6%

Continued, in another order:

relative binding affinity (RBA) [1]: 3.6
Compound: CCn1c2cc(O)ccc2c2ccc3ccc(O)cc3c21

relative binding affinity (RBA) [1]: 0.1
Compound: CCn1c2ccc(O)cc2c2ccc3c(O)cccc3c21

relative binding affinity (RBA) [1]: 13
Compound: CCn1c2c(c3cc(O)ccc31)CCc1cc(O)ccc1-2
Activity [6]: 760 | Activity [7]: 25840 | cell number [8]: 28200 | cell number [9]: 4600

relative binding affinity (RBA) [1]: 0.08
Compound: CCn1c2ccc(O)cc2c2ccc3ccc(O)cc3c21

relative binding affinity (RBA) [1]: 9.7
Compound: CCn1c2c(c3ccc(O)cc31)CCc1ccc(O)cc1-2

relative binding affinity (RBA) [1]: 30
Compound: CCn1c2c(c3ccc(O)cc31)CCc1cc(O)ccc1-2

relative binding affinity (RBA) [1]: 20
Compound: CCn1c2cc(O)ccc2c2ccc3cc(O)ccc3c21

relative binding affinity (RBA) [1]: < 0.01
Compound: CCn1c2ccc(O)cc2c2ccc3ccccc3c21

relative binding affinity (RBA) [1]: 0.7
Compound: CCn1c2c(c3cc(O)ccc31)CCc1ccc(O)cc1-2

relative binding affinity (RBA) [1]: 0.65
Compound: CCn1c2cc(O)ccc2c2ccc3c(O)cccc3c21

relative binding affinity (RBA) [1]: 2.3
Compound: CCCCn1c2cc(O)ccc2c2ccc3cc(O)ccc3c21

relative binding affinity (RBA) [1]: 0.33
Compound: CCn1c2ccccc2c2ccc3cc(O)ccc3c21

relative binding affinity (RBA) [1]: 9.5
Compound: Cn1c2cc(O)ccc2c2ccc3cc(O)ccc3c21

relative binding affinity (RBA) [1]: 13
Compound: CCCn1c2cc(O)ccc2c2ccc3cc(O)ccc3c21

relative binding affinity (RBA) [1]: 6.5
Compound: CCn1c2ccc(O)cc2c2ccc3cc(O)ccc3c21
Activity [6]: 1040 | Activity [7]: 26460 | cell number [8]: 24100 | cell number [9]: 5200

relative binding affinity (RBA) [1]: 0.01
Compound: CCn1c2cc(O)ccc2c2ccc3ccccc3c21
